In ChEMBL document CHEMBL4145673, “Glucopyranosylbianthrones from the Algerian Asphodelus tenuifolius: Structural Insights and Biological Evaluation on Melanoma Cancer Cells” (J Nat Prod, 2018):
Calls of active or inactive are those of the source. No cut-off for these calls is given here.

Experiments:
[1] = test system: A-375; experiment: Induction of apoptosis in human A375 cells assessed as increase in hypodiploid nuclei at 20 to 40 uM measured after 48 hrs by propidium iodide staining based flow cytometry relative to control; type: functional
In short: (§1)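 A375 cells exposed 48 h (text gives 20, 30, 40 μM; methods give 10, 20, 40 μM), harvested, washed in cold PBS, stained 30 min at 4 °C in hypotonic PI buffer (0.1% sodium citrate, 0.1% Triton X-100, 25 μg/mL PI, 10 μg/mL RNase A). Flow cytometry for G0/G1, S, G2/M distribution and hypodiploid nuclei; means ± SD, triplicate determinations; two-way ANOVA with Bonferroni.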

[2] = test system: A-375; experiment: Antiproliferative activity against human A375 cells measured after 48 hrs by MTT assay; type: functional, cell-based
In short: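 A375 melanoma cells grown in DMEM with 10% FBS, 2 mM L-glutamine, penicillin/streptomycin at 37 °C, 5% CO2, subcultured every 2 days; seeded 1 × 10^4/well in triplicate, exposed 48 h to 5−50 μM (DMSO stock diluted into medium; vehicle control 0.1% v/v DMSO). MTT conversion read-out; IC50 from viability dose−response curves versus DMSO-treated control.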

[3] = test system: A-375; experiment: Cell cycle arrest in human A375 cells assessed as increase in accumulation at G2/M-phase at 20 to 40 uM measured after 48 hrs by propidium iodide staining based flow cytometry; type: functional; in short: as §1
[4] = test system: A-375; experiment: Cell cycle arrest in human A375 cells assessed as decrease in accumulation at S-phase at 20 to 40 uM measured after 48 hrs by propidium iodide staining based flow cytometry; type: functional; in short: as §1
[5] = test system: A-375; experiment: Cell cycle arrest in human A375 cells measured after 48 hrs by propidium iodide staining based flow cytometry; type: functional; in short: as §1
[6] = test system: A-375; experiment: Cell cycle arrest in human A375 cells assessed as decrease in accumulation at G1-phase at 20 to 40 uM measured after 48 hrs by propidium iodide staining based flow cytometry; type: functional; in short: as §1
[7] = test system: A-375; experiment: Cell cycle arrest in human A375 cells assessed as increase in accumulation at S-phase at 20 to 40 uM measured after 48 hrs by propidium iodide staining based flow cytometry; type: functional; in short: as §1

| IC50 ([2]; a-375) | IC50 ([2]; Homo sapiens, A-375, 48 h) | SMILES | Activity [1] | Activity [2] | Activity [3] | Activity [4] | Activity [5] | Activity [6] | Activity [7] |
| --- | --- | --- | --- | --- | --- | --- | --- | --- | --- |
| 23.2 µM |  | Cc1cc(O)c2c(c1)[C@](O)(C1O[C@H](CO)[C@@H](O)[C@H](O)[C@H]1O)c1ccc(-c3c(C)cc(O)c4c3C(=O)c3cccc(O)c3C4=O)c(O)c1C2=O (atropisomer P) [listing 1 of 2 here] | 12.2% |  |  |  |  |  |  |
|  |  | Cc1cc(O)c2c(c1)[C@](O)(C1O[C@H](CO)[C@@H](O)[C@H](O)[C@H]1O)c1ccc(-c3c(C)cc(O)c4c3C(=O)c3cccc(O)c3C4=O)c(O)c1C2=O (atropisomer P) [listing 2 of 2 here] |  | Dose-dependent effect | Active | Active | Dose-dependent effect | Active |  |
|  | 20.6 µM | Cc1cc(O)c2c(c1)[C@](O)(C1O[C@H](CO)[C@@H](O)[C@H](O)[C@H]1O)c1ccc(-c3c(C)cc(O)c4c3C(=O)c3cccc(O)c3C4=O)c(O)c1C2=O (single isomer, unassigned; atropisomer M) [listing 1 of 2 here] | 13.2% |  |  |  |  |  |  |
|  |  | Cc1cc(O)c2c(c1)[C@](O)(C1O[C@H](CO)[C@@H](O)[C@H](O)[C@H]1O)c1ccc(-c3c(C)cc(O)c4c3C(=O)c3cccc(O)c3C4=O)c(O)c1C2=O (single isomer, unassigned; atropisomer M) [listing 2 of 2 here] |  | Dose-dependent effect |  |  | Dose-dependent effect | Active | Active |
